# Measurements gathered from unrelated publications.
# Protocols differ between the studies behind these lines.
Structure (SMILES),organism,assay,test system,conditions,endpoint,result
C=CC(=O)ON=C1C=CC(=C(C#N)c2ccccc2)C=C1,Nakaseomyces glabratus,"microbial growth, broth dilution",ATCC15126,48 h,MIC,16 µg/mL
C/C(=N/NC(=O)c1cn(-c2ccccc2)nc1-c1ccc(C)cc1)c1c(O)cc(C)oc1=O,Bacillus subtilis,microbial growth,,,MIC,50 µg/mL
Cc1ccc(NC(=O)c2ccc(COC(Cn3ccnc3)c3ccc(Cl)cc3Cl)cc2)cc1 (stereo not shown),Nakaseomyces glabratus,"microbial growth, broth dilution",,,MIC80,0.06 µg/mL
C#CCOC(=O)ON=C1C=CC(=C(C#N)c2ccccc2)C=C1,Nakaseomyces glabratus,"microbial killing, broth dilution",ATCC15126,48 h,MFC,16 µg/mL
C[C@@H]1[C@H](O)[C@@H](C)/C=C/C=C/C=C/C=C/C=C/C=C/C=C/[C@H](O[C@@H]2O[C@H](C)[C@@H](O)[C@H](N)[C@@H]2O)C[C@@H]2O[C@](O)(C[C@@H](O)C[C@@H](O)[C@H](O)CC[C@@H](O)C[C@@H](O)CC(=O)O[C@H]1C)C[C@H](O)[C@H]2C(=O)O,Cryptococcus neoformans,"microbial growth, broth dilution",H99,48 h,MIC,0.5 µg/mL
O=C(Nc1cccc(F)c1)c1ccc(COC(Cn2ccnc2)c2ccc(Cl)cc2Cl)cc1 (stereo not shown),Nakaseomyces glabratus,"microbial growth, broth dilution",,,MIC80,0.125 µg/mL
C[C@@H]1[C@H](O)[C@@H](C)/C=C/C=C/C=C/C=C/C=C/C=C/C=C/[C@H](O[C@@H]2O[C@H](C)[C@@H](O)[C@H](N)[C@@H]2O)C[C@@H]2O[C@](O)(C[C@@H](O)C[C@@H](O)[C@H](O)CC[C@@H](O)C[C@@H](O)CC(=O)O[C@H]1C)C[C@H](O)[C@H]2C(=O)O,Cryptococcus neoformans,"microbial growth, broth dilution",,72 h,MIC,0.25 µg/mL
C/C(=N/NC(=O)c1cn(-c2ccccc2)nc1-c1ccc(F)cc1)c1c(O)cc(C)oc1=O,Bacillus subtilis,microbial growth,,,MIC,70 µg/mL
O=C(Nc1ccc2[nH]ccc2c1)c1ccc(COC(Cn2ccnc2)c2ccc(Cl)cc2Cl)cc1 (stereo not shown),Nakaseomyces glabratus,"microbial growth, broth dilution",,,MIC80,128 µg/mL
CC(=O)ON=C1C=CC(=C(C#N)c2ccccc2)C=C1,Nakaseomyces glabratus,"microbial growth, broth dilution",ATCC15126,48 h,MIC,16 µg/mL
O=C(Nc1ccc2ccccc2c1)c1ccc(COC(Cn2ccnc2)c2ccc(Cl)cc2Cl)cc1 (stereo not shown),Nakaseomyces glabratus,"microbial growth, broth dilution",,,MIC80,64 µg/mL
CC1(C)S[C@@H]2[C@H](NC(=O)[C@H](N)c3ccccc3)C(=O)N2[C@H]1C(=O)O,Bacillus subtilis,microbial growth,,,MIC,2 µg/mL
O=C(Nc1ccc2cccnc2c1)c1ccc(COC(Cn2ccnc2)c2ccc(Cl)cc2Cl)cc1 (stereo not shown),Nakaseomyces glabratus,"microbial growth, broth dilution",,,MIC80,8 µg/mL
C#CCON=C1C=CC(=C(C#N)c2ccccc2)C=C1,Nakaseomyces glabratus,"microbial killing, broth dilution",ATCC15126,48 h,MFC,32 µg/mL
[H]/N=C(/N)N[C@H]1[C@H](O)[C@@H](O)[C@H](O[C@@H]2O[C@@H](C)[C@](O)(C=O)[C@H]2O[C@@H]2O[C@@H](CO)[C@H](O)[C@@H](O)[C@@H]2NC)[C@@H](N/C(N)=N\[H])[C@@H]1O,Bacillus subtilis,"microbial growth, well diffusion",MTCC121,"1000 µg/mL, 18 h",inhibition zone,24 mm
CCOC(=O)/C=C1/SC(N/N=C/c2c(-c3ccc(OC)cc3)nc3ncccn23)=NC1=O,Bacillus subtilis,"microbial growth, well diffusion",ATCC6051,100 µg/mL,inhibition zone,11 mm
